Shown are actives, neighbours in structure and some others; about 2.6% of the full set was active somewhere.
SENP8 block-1 = SENP8 protease inhibitors, primary screen, biochemical, luminescence. Sentrin-specific protease 8 (Homo sapiens), Q96LD8. purified SENP8, Z-RLRGG-aminoluciferin cleavage. inhibition, % at 10 µM. 330,000 compounds, 1.2% hits. AID 2540, 2010; in the data active = inhibition above about 50%
Target sequence (Q96LD8 whole entry, looked up): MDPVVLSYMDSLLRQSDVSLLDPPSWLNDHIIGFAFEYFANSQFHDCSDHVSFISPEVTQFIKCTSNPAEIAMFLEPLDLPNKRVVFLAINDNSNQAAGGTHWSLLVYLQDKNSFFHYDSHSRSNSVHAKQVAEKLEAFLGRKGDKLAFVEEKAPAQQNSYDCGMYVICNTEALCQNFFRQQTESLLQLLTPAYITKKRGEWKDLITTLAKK
SENP8 block-2 = human SENP8 protease inhibitors, primary screen, biochemical, fluorescence, Nedd8 protein substrate, uHTS | 360,000 compounds, 0.64% hits | Sentrin-specific protease 8 (Homo sapiens), Q96LD8 | recombinant SENP8 | inhibition, % at 20 µM; in the data active = inhibition mostly above about 40%, no sharp cut-off; inactive = mostly below about 27%
Platelet DG rel = inhibitors of platelet dense granule secretion, primary screen, cell-based, MLPCN, human platelets; 300,000 compounds, 0.22% hits; inhibition, %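 (compounds screened at 7.5 µM in platelet-rich plasma)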; human platelet-rich plasma, SFLLRN dense granule ATP release, luminescence;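 active = mean replicate score, as percent of positive control, at or above 50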
SENP6 inh = SENP6 protease inhibitors, primary screen, biochemical, luminescence, uHTS. 330,000 compounds, 1.8% hits. inhibition, % at 10 µM. AID 2599, 2010. Recombinant SENP6 catalytic domain, aminoluciferin luminescence. Sentrin-specific protease 6 (Homo sapiens), Q9GZR1;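 active = inhibition above about 50% at the single tested dose, limit read from the data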
SENP1 inh = human SENP1 catalytic domain inhibitors, primary screen, biochemical, FRET, uHTS; Sentrin-specific protease 1 (Homo sapiens), Q9P0U3; recombinant SENP1 catalytic domain, CyPet-SUMO1-YPet FRET cleavage; inhibition, % at 10 µM; 360,000 compounds, 0.21% hits; AID 624204, 2012;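 active = inhibition at least 30% at 10 µM, raw YFP signal under a set limit, fluorescence ratio 0.5 to 1.5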
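Test system: recombinant human SENP1 catalytic domain, His6-tagged / Medium: pH 8 Tris buffer with EDTA, NaCl, BME, BSA, NP40, catalase / Also added: SUMO1 FRET substrate flanked by Cypet and Ypet, 25 nM / Times: 50 min reaction at room temperature / Signal: FRET, CFP and YFP emission / Control set: no-enzyme low control and enzyme-plus-DMSO high control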
SENP7 inh = SENP7 protease inhibitors, primary screen, biochemical, luminescence, uHTS | Sentrin-specific protease 7 (Homo sapiens), Q9BQF6 | 330,000 compounds, 1.5% hits | inhibition, % at 5 µM | recombinant SENP7, Z-RLRGG-aminoluciferin luminescence, 40 min;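 active = inhibition above about 50% at the single test dose, limit read from the data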
Target sequence (Q9BQF6 706-1050 limits assumed): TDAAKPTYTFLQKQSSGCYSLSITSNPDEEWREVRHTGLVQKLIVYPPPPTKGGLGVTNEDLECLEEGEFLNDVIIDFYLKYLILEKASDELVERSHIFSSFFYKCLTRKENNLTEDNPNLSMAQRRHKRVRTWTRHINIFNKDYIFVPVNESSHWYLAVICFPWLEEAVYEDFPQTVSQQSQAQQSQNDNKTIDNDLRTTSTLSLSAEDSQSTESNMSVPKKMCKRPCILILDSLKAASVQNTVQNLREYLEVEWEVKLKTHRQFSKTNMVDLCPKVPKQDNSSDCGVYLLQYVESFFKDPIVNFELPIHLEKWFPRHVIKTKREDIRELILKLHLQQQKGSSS
SENP8 confirm = SENP8 protease inhibitors, retest, confirmation, biochemical, luminescence, single concentration; 6,200 compounds, 40% hits; inhibition, % at 12.5 µM; Recombinant SENP8, Z-RLRGG-aminoluciferin luminescence, 60 min; shares compounds with SENP7 inh;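 active = mean inhibition across replicates above about 50%, limit read from the data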
SENP6 confirm = SENP6 protease inhibitors, confirmation, biochemical, luminescence, single concentration. AID 488915, 2010. recombinant SENP6, Z-RLRGG-aminoluciferin luminescence. inhibition, % at 12.5 µM. shares compounds with SENP7 inh. 6,200 compounds, 58% hits
SENP7 confirm = SENP7 protease inhibitors, retest, confirmation, biochemical, luminescence, single concentration | shares compounds with SENP7 inh | recombinant SENP7, Z-RLRGG-aminoluciferin luminescence, 40 min | inhibition, % at 12.5 µM | 6,200 compounds, 69% hits | AID 488917, 2010
Casp3 SENP sel = caspase-3 protease inhibitors, confirmation, selectivity assay for SENP inhibitor project, biochemical, single concentration; shares compounds with SENP7 inh; purified caspase-3, Z-DEVD-aminoluciferin luminescence, 60 min; inhibition, % at 12.5 µM; 6,200 compounds, 60% hits; AID 488918, 2010;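 active = mean inhibition above about 50%, limit read from the data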
SENP luc ctr = counter-screen for SENP inhibitors: luminescence interference; inhibition, % at 12.5 µM; Pre-incubated SENP8/Z-RLRGG-aminoluciferin, luciferase luminescence interference; 6,200 compounds, 39% hits; shares compounds with SENP7 inh; AID 488919;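 active = mean inhibition above about 50% when retested at one dose, limit read from the data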
Large screens that a line does not name were inactive (follow-up assays come after a bar, where shown).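 The calls were made as follows, unless noted: active = mean inhibition above about 50% in the one-dose retest (limit read from the data); inactive = the rest.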

Cc1c(C(=O)O)cccc1-c1ccc(/C=C2\SC(=O)NC2=O)o1	SENP8 block-1 98, SENP6 inh 98, SENP7 inh 91 | SENP8 confirm 99 | SENP6 confirm 100 | SENP7 confirm 103 | Casp3 SENP sel 97 | SENP luc ctr 97
CS(=O)(=O)c1ccc2nc(NC(=O)Nc3ccccc3F)sc2c1	SENP7 inh 71.9 | SENP8 confirm inactive | SENP6 confirm inactive | SENP7 confirm inactive | Casp3 SENP sel inactive | SENP luc ctr inactive
NC(=O)c1ccccc1-c1nc(-c2ccccc2)no1	none
CC(OC(=O)C1CCC1)C(=O)Nc1cc(Cl)cc(Cl)c1 (stereo not given)	none
O=C(Nc1ccc(Cl)cn1)c1cccc(F)c1	SENP8 block-1 73, SENP6 inh 91, SENP7 inh 89 | SENP8 confirm 83 | SENP6 confirm 85 | SENP7 confirm 97 | Casp3 SENP sel 92 | SENP luc ctr 81
c1ccc(SSc2ccccn2)nc1	none
Cc1onc(C(=O)Nc2sc3c(c2C#N)CCCC3)c1[N+](=O)[O-]	none
COc1ccccc1NC(=O)c1nc[nH]c1C(=O)Nc1ccccc1OC	none
O=C1c2ccc3c4c(ccc(c24)C(=O)N1c1cccc(O)c1)CC3	none
CCN(CC)S(=O)(=O)c1ccc(N=Nc2cc(C)cc(Br)c2O)cc1	none
Oc1ccc(Br)cc1-c1cc(-c2ccccc2)n[nH]1	none
CC(=O)c1cccc(NC(=O)c2cnn3ccccc23)c1	SENP6 inh 56.6 | SENP8 confirm inactive | SENP6 confirm inactive | SENP7 confirm 77.6 | Casp3 SENP sel 78.3 | SENP luc ctr 56.3
Cc1ccc(NC(=O)CSc2nnc(-c3ccco3)c(-c3ccco3)n2)cc1	none
COc1ccc(-c2nnn(CC(=O)NCc3ccccc3)n2)cc1OC	none
Cc1ccc(C(=O)OCC(=O)c2ccc(Cl)s2)s1	SENP6 inh 53.7 | SENP8 confirm 51.7 | SENP6 confirm inactive | SENP7 confirm 80.1 | Casp3 SENP sel inactive | SENP luc ctr inactive
COc1ccc(O)c(-c2cc(-c3ccc(F)cc3)n[nH]2)c1	SENP6 inh 56 | SENP8 confirm 62 | SENP6 confirm 59 | SENP7 confirm 78 | Casp3 SENP sel inactive | SENP luc ctr 68
O=C(O)CSc1nc2ccccc2o1	none
CC(C)c1ccc(C(=O)Nc2cccnc2)cc1	SENP6 inh 73, SENP7 inh 71 | SENP8 confirm 62 | SENP6 confirm 58 | SENP7 confirm 88 | Casp3 SENP sel 79 | SENP luc ctr inactive
COC(=O)c1ccc2c(c1O)C(=O)c1ccccc1C2=O	SENP6 inh 70.6 | SENP8 confirm inactive | SENP6 confirm 54.9 | SENP7 confirm 66.4 | Casp3 SENP sel 74.0 | SENP luc ctr inactive
Fc1ccccc1-c1nc(-c2ccc(-c3nn[nH]n3)cc2)no1	SENP8 block-1 96, SENP6 inh 97, SENP7 inh 92 (no result: Platelet DG rel) | SENP8 confirm 98 | SENP6 confirm 98 | SENP7 confirm 102 | Casp3 SENP sel 96 | SENP luc ctr 98
Cc1ccccc1C(=O)Nc1cc(NC(=O)c2ccccc2C)cc(C(=O)O)c1	none
Clc1ccccc1-c1nnc(-c2ccccc2Cl)o1	SENP8 block-1 77, SENP6 inh 83 | SENP8 confirm 79 | SENP6 confirm 83 | SENP7 confirm 94 | Casp3 SENP sel 69 | SENP luc ctr 50
O=C(Nc1ccc(O)c(C(=O)O)c1)c1cccc(NC(=O)c2ccco2)c1	none
Cc1cc(C(=O)COC(=O)c2ccc(F)cc2F)c(C)n1C1CC1	SENP6 inh 64 (no result: Platelet DG rel) | SENP8 confirm inactive | SENP6 confirm inactive | SENP7 confirm inactive | Casp3 SENP sel inactive | SENP luc ctr inactive
CC(=C/c1ccccc1)/C=N/NC(=O)c1ccccn1	SENP8 block-1 61, SENP6 inh 69, SENP7 inh 81 | SENP8 confirm 72 | SENP6 confirm 71 | SENP7 confirm 92 | Casp3 SENP sel 85 | SENP luc ctr 73
CCOc1ccc(OCc2cccc(C(=O)O)c2)cc1	SENP8 block-1 96, SENP6 inh 99, SENP7 inh 100 | SENP8 confirm inactive | SENP6 confirm 100 | SENP7 confirm 103 | Casp3 SENP sel 99 | SENP luc ctr 98
Cc1cccc(N(CC(=O)NC(C)(C)C)C(=O)CCC(=O)Nc2ccccn2)c1	none
Cc1cc2sc3ccc(C#CC4(O)CCCCC4)cc3c(=O)c2cc1C	SENP8 block-1 94.0, SENP6 inh 97.2, SENP7 inh 98.9 | SENP8 confirm inactive | SENP6 confirm inactive | SENP7 confirm inactive | Casp3 SENP sel 72.9 | SENP luc ctr inactive
COC(=O)Nc1ccc(OCc2ccccc2)cc1	SENP6 inh 73 | SENP8 confirm 53 | SENP6 confirm 51 | SENP7 confirm 82 | Casp3 SENP sel 63 | SENP luc ctr inactive
COC(=O)c1ccc2nc(-c3ccc4c(c3)OCO4)cn2c1	SENP7 inh 78 | SENP8 confirm inactive | SENP6 confirm inactive | SENP7 confirm inactive | Casp3 SENP sel 58 | SENP luc ctr inactive
O=C(O)c1cccc(N/N=C/c2ccc(OC(F)(F)F)cc2)c1	SENP8 block-1 97.5, SENP6 inh 98.8 | SENP8 confirm inactive | SENP6 confirm 100.1 | SENP7 confirm 102.7 | Casp3 SENP sel 94.1 | SENP luc ctr 98.8

Screening data as filed in PubChem.
